# Test results as given in ChEMBL document CHEMBL1129543, “Synthesis and evaluation of N-(phenylacetyl)trifluoromethanesulfonamides as anticonvulsant agents” (J Med Chem, 1996).
# Tests used:
# Mus musculus [1] = experiment: Median Effective dose was evaluated by Maximal electroshock seizure (MES) test in mice by oral administration up to 2000 mg/kg; f=no protection; assay type: functional, organism-based; design: dose 2000 mg/kg
# Mus musculus [2] = species: Mus musculus; experiment: Time to peak toxicity was evaluated by Maximal electroshock seizure test in hours; assay type: functional
# Mus musculus [3] = experiment: Median effective dose was evaluated by Maximal electroshock seizure test through intraperitoneal administration; assay type: functional; conditions: ip
# Procedure, shortened: (§1)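 Phase II in mice, ip dosing in 30% PEG 400. Groups of 6-12 mice per dose until at least three points fall in 10-90% protection. […] MES: 50 mA, 0.2 s corneal. scMet: pentylenetetrazol 85 mg/kg sc.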
# Mus musculus [4] = experiment: Median lethal dose was evaluated by mortality after 24 hr through ip injection administration; assay type: functional
# Procedure, shortened: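 Mice were dosed ip in 30% PEG 400. Mortality was scored 24 h after injection in groups of eight. The 24-h LD₅₀ was derived as for the ED₅₀/TD₅₀, with 95% confidence intervals.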
# Mus musculus [5] = experiment: […] was evaluated by Neurologic toxicity (rotarod test) in mice by oral administration; assay type: functional
# Procedure, shortened: (§2)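 Oral dosing in 30% PEG 400: phase IV in mice (0.01 mL/g), phase VI in Sprague-Dawley rats (0.004 mL/g). ED50/TD50 found as in phase II, at the stated time of peak effect. MES current 50 mA in mice, 150 mA in rats. PTZ sc 85 mg/kg in mice, 70 mg/kg in rats. Toxicity by rotorod in mice; positional sense, gait and stance in rats. PI = TD50/ED50.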
# Mus musculus [6] = experiment: Inhibition of seizures induced in mice by a convulsant dose of bicuculline through ip administration; assay type: functional
# Procedure, shortened: (§3)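 Phase V differentiation in mice: test drug given ip at time of peak therapeutic effect, then the CD₉₇ of each convulsant (picrotoxin, bicuculline, strychnine) given ip as a 0.5% solution; observation 30 min for bicuculline and strychnine, 45 min for picrotoxin. Drug in 30% PEG 400, 0.01 mL/g. ED₅₀ with 95% confidence intervals from ≥3 points in the 10-90% protection range, groups of 6-12 mice.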
# Mus musculus [7] = experiment: Time to peak effect in mice was evaluated by Subcutaneous pentylenetetrazole seizure test in hours by oral administration; assay type: functional; procedure, shortened: as §2
# Mus musculus [8] = species: Mus musculus; experiment: Median hypnotic dose was evaluated by loss of righting reflex; assay type: functional
# Mus musculus [9] = experiment: Time to peak effect in mice was evaluated by Maximal electroshock seizure (MES) test in hours by oral administration; assay type: functional; procedure, shortened: as §2
# Mus musculus [10] = experiment: Time to peak effect in mice was evaluated by Neurologic toxicity (rotarod test) in hours by oral administration; assay type: functional
# Procedure, shortened: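 Oral dosing in mice in 30% PEG 400 (0.01 mL/g). Neurologic deficit was scored by the rotorod ataxia test, and the time of peak effect was given in hours.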
# Mus musculus [11] = experiment: (§4) Median Effective dose was evaluated by Subcutaneous pentylenetetrazole seizure test in Rats by oral administration; assay type: functional
# Mus musculus [12] = experiment: Median Effective dose was evaluated by Maximal electroshock seizure (MES) test in Rats by oral administration up to 1200 mg/kg; g= no protection; assay type: functional, organism-based; design: dose 1200 mg/kg
# Mus musculus [13] = experiment: (§5) Time to peak effect in Rats was evaluated by Neurologic toxicity (rotarod test) in hours by oral administration; assay type: functional
# Mus musculus [14] = experiment: Median effective dose was evaluated by subcutaneous pentylenetetrazole seizure test through intraperitoneal administration; assay type: functional; procedure, shortened: as §1
# Mus musculus [15] = species: Mus musculus; experiment: Time to peak activity was evaluated by Maximal electroshock seizure test in hours; assay type: functional
# Mus musculus [16] = experiment: Inhibition of picrotoxin-induced seizures in mice by ip administration at 250-1000 mg/kg (h= maximum 62.5% protection); assay type: functional, organism-based; procedure, shortened: as §3
# Mus musculus [17] = experiment: Median Effective dose was evaluated by Subcutaneous pentylenetetrazole seizure test in mice by oral administration; assay type: functional
# Mus musculus [18] = experiment: (§6) Time to peak effect in Rats was evaluated by Maximal electroshock seizure (MES) test in hours by oral administration; assay type: functional
# Procedure, shortened: (§7)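 Oral dosing in Sprague-Dawley rats (30% PEG 400, 0.004 mL/g). Time to peak effect, in hours, was read in the MES test (150 mA, 60 Hz, corneal, 0.2 s; loss of tonic hind-leg extension) and in the scMet test (pentylenetetrazol 70 mg/kg sc; no clonus ≥5 s within 30 min).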
# Mus musculus [19] = experiment: (§8) Time to peak effect in Rats was evaluated by Subcutaneous pentylenetetrazole seizure test in hours by oral administration; assay type: functional; procedure, shortened: as §7
# Mus musculus [20] = experiment: Median toxic dose was evaluated by […] through intraperitoneal administration; assay type: functional
# Rattus norvegicus [21] = experiment: as §6; assay type: functional; procedure, shortened: as §2
# Mus musculus [22] = experiment: Inhibition of seizures induced in mice by a convulsant dose of strychnine through ip administration; assay type: functional; procedure, shortened: as §3
# Rattus norvegicus [23] = experiment: as §4; assay type: functional
# Rattus norvegicus [24] = experiment: as §8; assay type: functional; procedure, shortened: as §2
# Rattus norvegicus [25] = experiment: as §5; assay type: functional
# Rattus norvegicus [26] = species: Rattus norvegicus; experiment: Protective index (TD50/ED50) was determined against MES induced seizure in rat.; assay type: functional
# Procedure, shortened: as §2, with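 “rats.” for “rats. PTZ sc 85 mg/kg in mice, 70 mg/kg in rats.”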
# Rattus norvegicus [27] = species: Rattus norvegicus; experiment: Protective index (TD50/ED50) was determined against scMet induced seizure in rat.; assay type: functional
# Procedure, shortened: as §2, with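 “rats.” for “rats. PTZ sc 85 mg/kg in mice, 70 mg/kg in rats.”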
# Mus musculus [28] = experiment: Anti-seizure activity was evaluated by Subcutaneous pentylenetetrazole seizure test at dose 100 mg/kg after 0.5 hours; +++ denotes antiseizure activity; assay type: functional, organism-based; design: dose 100 mg/kg
# Procedure, shortened: (§9)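 Phase I screen in mice: ip dosing at 30, 100, 300 and 600 mg/kg in 30% PEG 400, read 0.5 h and 4 h after. Pentylenetetrazol given sc at CD97 (85 mg/kg). Protection means no clonic spasm of at least 5 s over 30 min. Scored ++++ to + for 30 to 600 mg/kg.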
# Mus musculus [29] = experiment: Anti-seizure activity was evaluated by Maximal electroshock seizure (MES) test at dose 300 mg/kg after 0.5 hours; ++ denotes antiseizure activity; assay type: functional, organism-based; design: dose 300 mg/kg
# Procedure, shortened: (§10)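 Phase I screen in mice: ip injection at 30, 100, 300 and 600 mg/kg in 30% PEG 400 (0.01 mL/g). Test run 0.5 h and 4 h after dosing. 60-Hz AC, 50 mA, via corneal electrodes for 0.2 s. Protection means abolition of hind-leg tonic extension. Scored ++++ to + for activity at 30 to 600 mg/kg.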
# Mus musculus [30] = experiment: Anti-seizure activity was evaluated by Neurologic toxicity (rotarod test) at dose 600 mg/kg after 0.5 hours; + denotes neurotoxicity; assay type: functional, organism-based; design: dose 600 mg/kg
# Procedure, shortened: (§11)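 Phase I neurotoxicity in mice by rotorod ataxia test. Compound given ip at 30, 100, 300 or 600 mg/kg in 30% PEG 400, read 0.5 h and 4 h after. Scored ++++ to + for toxicity at 30 to 600 mg/kg; - means no toxicity.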
# Mus musculus [31] = experiment: Anti-seizure activity was evaluated by Neurologic toxicity (rotarod test) at dose 300 mg/kg after 4.0 hours; ++ denotes antiseizure activity; assay type: functional, organism-based; design: dose 300 mg/kg; procedure, shortened: as §11
# Mus musculus [32] = experiment: Anti-seizure activity was evaluated by Maximal electroshock seizure (MES) test at dose 100 mg/kg after 4.0 hours; +++ denotes antiseizure activity; assay type: functional, organism-based; design: dose 100 mg/kg; procedure, shortened: as §10
# Mus musculus [33] = experiment: Anti-seizure activity was evaluated by Subcutaneous pentylenetetrazole seizure test at dose 300 mg/kg after 0.5 hours; ++ denotes antiseizure activity; assay type: functional, organism-based; design: dose 300 mg/kg; procedure, shortened: as §9
# Mus musculus [34] = experiment: Anti-seizure activity was evaluated by Subcutaneous pentylenetetrazole seizure test at dose 300 mg/kg after 4.0 hours; ++ denotes antiseizure activity; assay type: functional, organism-based; design: dose 300 mg/kg; procedure, shortened: as §9
# Mus musculus [35] = experiment: Anti-seizure activity was evaluated by Neurologic toxicity (rotarod test) at dose 600 mg/kg after 4.0 hours; + denotes neurotoxicity; assay type: functional, organism-based; design: dose 600 mg/kg; procedure, shortened: as §11
# Mus musculus [36] = experiment: Anti-seizure activity was evaluated by Maximal electroshock seizure (MES) test at dose 100 mg/kg after 0.5 hours; +++ denotes antiseizure activity; assay type: functional, organism-based; design: dose 100 mg/kg; procedure, shortened: as §10
Structure (SMILES),TPE (Mus musculus [2]),ED50 (Mus musculus [3]),ED50 (Mus musculus [6]),TPE (Mus musculus [7]),HD50 (Mus musculus [8]),TPE (Mus musculus [9]),TPE (Mus musculus [10]),ED50 (Mus musculus [14]),TPE (Mus musculus [15]),ED50 (Mus musculus [17]),TD50 (Mus musculus [20]),PI (Rattus norvegicus [26]),PI (Rattus norvegicus [27]),Activity (Mus musculus [30]),also measured
CCC1(C)CC(=O)NC1=O (stereo not drawn) [ETHOSUXIMIDE],0.5,> 1000 mg/kg,459 mg/kg,0.5 h,850 mg/kg,0.5 h,1 h,130 mg/kg,0.5,193 mg/kg,441 mg/kg,–,–,–,ED50 (Mus musculus [1]): No protection; LD50 (Mus musculus [4]): 1810 mg/kg; TD50 (Mus musculus [5]): 879 mg/kg; ED50 (Mus musculus [11]): 54 mg/kg; ED50 (Mus musculus [12]): No protection; TPE (Mus musculus [13]): 2 h; ED50 (Mus musculus [16]): Max protection; TPE (Mus musculus [18]): 2 h; TPE (Mus musculus [19]): 2 h
CCCC(CCC)C(=O)O [VALPROIC ACID],0.25,–,360 mg/kg,1 h,885 mg/kg,1 h,2 h,149 mg/kg,0.25,388 mg/kg,–,–,–,–,TPE (Rattus norvegicus [21]): 0.5 h; ED50 (Mus musculus [22]): 387 mg/kg; ED50 (Rattus norvegicus [23]): 180 mg/kg; TPE (Rattus norvegicus [24]): 0.5 h; TPE (Rattus norvegicus [25]): 1 h
O=C(Cc1ccc(Cl)cc1)NS(=O)(=O)C(F)(F)F,4,7.6 mg/kg,–,–,–,–,–,49 mg/kg,4,–,206 mg/kg,27,4.2,Antiseizure activity,Activity (Mus musculus [28]): Antiseizure activity; Activity (Mus musculus [29]): Antiseizure activity; Activity (Mus musculus [31]): Antiseizure activity
COc1cccc(CC(=O)NS(=O)(=O)C(F)(F)F)c1,2,19 mg/kg,–,–,–,–,–,77 mg/kg,2,–,325 mg/kg,17,4.2,Antiseizure activity,Activity (Mus musculus [32]): Antiseizure activity; Activity (Mus musculus [33]): Antiseizure activity; Activity (Mus musculus [34]): Antiseizure activity; Activity (Mus musculus [35]): Antiseizure activity; Activity (Mus musculus [36]): Antiseizure activity
